The source made the active and inactive calls. The rule behind the calls is not given here.
Tests used:
Oocyte [1] = test: Potentiation of Wistar rat AMPA receptor expressed in Xenopus laevis oocytes assessed as 2-fold increase in amplitude of (S)-AMPA-induced current by two electrode voltage-clamp method; format: cell-based
Method in brief: (§1)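 Xenopus oocytes were injected with rat cortex poly(A+) mRNA (1 mg/mL) and kept 3–4 days at 18 °C in Barth's solution before voltage-clamp recording. (S)-AMPA alone was applied until two similar inward currents were obtained; their mean was set as 100%. Drug was bath-applied at successive increasing concentrations every 5 min 45 s, on 2–3 oocytes. EC2X and EC5X were interpolated as twofold and fivefold current increases; EC50 was taken at half-maximal potentiation.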

Oocyte [2] = test: Potentiation of Wistar rat AMPA receptor expressed in Xenopus laevis oocytes assessed as 5-fold increase in amplitude of (S)-AMPA-induced current by two electrode voltage-clamp method; format: cell-based; method in brief: as §1
Oocyte [3] = test: Potentiation of Wistar rat AMPA receptor expressed in Xenopus laevis oocytes assessed as increase in amplitude of (S)-[…] current by two electrode voltage-clamp method relative to AMPA; format: cell-based; parameters: concentration or dose not given beside the values; method in brief: as §1
[4] = Lipophilicity, log P by shake flask method; format: physicochemical; conditions: octanol/water
Method in brief: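 Partition coefficient was measured between 1-octanol and phosphate buffer, pH 7.40, by shake-flask, using 1×10^-4 M stock drug solutions in octanol or buffer. Drug concentration after partition was measured by UV spectrophotometry at maximum absorbance.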

Rattus norvegicus [5] = test: Cognitive enhancing effect in Wistar rat at 10 mg/kp, ip after 1 hr by one-trial object recognition test; format: functional, organism-based
Method in brief: (§2)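 Adult rats had three 3-min sessions 24 h apart. Two similar objects were presented in session 2. In the last session one object was replaced by a new one. Compound or vehicle was given i.p. 1 h before each session at 0.3, 1, 3 or 10 mg/kg. The read-out was the discrimination index (new − familiar exploration / total exploration) in the last session.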

Rattus norvegicus [6] = test: Cognitive enhancing effect in Wistar rat at 100 mg/kp, po after 1 hr by one-trial object recognition test; format: functional, organism-based
Rattus norvegicus [7] = test: Cognitive enhancing effect in Wistar rat at 3 mg/kp, ip after 1 hr by one-trial object recognition test; format: functional, organism-based; method in brief: as §2
Rattus norvegicus [8] = test: Cognitive enhancing effect in Wistar rat assessed as improvement in juvenile recognition behavior at 100 mg/kp, po; format: functional, organism-based
Rattus norvegicus [9] = test: Toxicity in Wistar rat at 100 mg/kp, po; format: organism-based; conditions: in vivo
Rattus norvegicus [10] = test: Cognitive enhancing effect in Wistar rat assessed as improvement in juvenile recognition behavior at 1 mg/kp, ip; format: functional, organism-based
Method in brief: (§3)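 Adult rats were housed individually for 2 days before testing. After 5-min habituation in the home cage, a 21-day juvenile was introduced for a 5-min session and investigation time T1 was recorded on video. Dosing was i.p. 1 min after that session. The same juvenile was reintroduced 120 min later for 5 min (T2). T2–T1 was analysed by one-way ANOVA; n = 8.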

Rattus norvegicus [11] = test: Cognitive enhancing effect in Wistar rat assessed as improvement in juvenile recognition behavior at 0.3 mg/kp, ip; format: functional, organism-based; method in brief: as §3
Rattus norvegicus [12] = test: Cognitive enhancing effect in Wistar rat assessed as improvement in juvenile recognition behavior at 3 mg/kp, ip; format: functional, organism-based; method in brief: as §3
Rattus norvegicus [13] = species: Rattus norvegicus; test: Cognitive enhancing effect in Wistar rat after 1 hr by one-trial object recognition test; format: functional, organism-based; method in brief: as §2

SMILES	EC (Oocyte [1])	EC (Oocyte [2])	Activity (Oocyte [3])	also measured
CCN1CNS(=O)(=O)c2cc(Br)cnc21	160 µM	> 300 µM		
Cc1cnc2c(c1)N(C)CNS2(=O)=O	146 µM	> 300 µM		
CCN1CNS(=O)(=O)c2cc(C)ccc21	25 µM	95 µM	> 1300%	
CCN1CNS(=O)(=O)c2ncc(C)cc21	116 µM	> 300 µM		logP [4]: 0.41
NS(=O)(=O)c1cc2c(cc1Cl)NC(C1CC3C=CC1C3)NS2(=O)=O (stereo not drawn)	1.6 µM	9.8 µM	844%	
CC1Nc2ccc(Cl)cc2S(=O)(=O)N1 (stereo not drawn)	134 µM	509 µM	> 700%	
CN1CNS(=O)(=O)c2cc(Cl)cnc21	21 µM	81 µM		
CCN1CNS(=O)(=O)c2cc(F)cnc21	123 µM	300 µM	> 422%	
O=S1(=O)N[C@H]2CCCN2c2ccccc21	24.6 µM	78.2 µM	1260%	
CCN1CNS(=O)(=O)c2ncccc21				logP [4]: 0.12
CCN1CN(C)S(=O)(=O)c2cc(Cl)cnc21	110 µM	335 µM		
CCN1CNS(=O)(=O)c2cc(C)cnc21	> 1000 µM	> 1000 µM		
CN1CNS(=O)(=O)c2cc(F)cnc21	> 100 µM			
CCN1CN(C)S(=O)(=O)c2ncc(C)cc21	86 µM	> 300 µM		
CCN1CN(C)S(=O)(=O)c2ncccc21	38 µM	96 µM		
CCN1CNS(=O)(=O)c2cc(Br)ccc21	29 µM	78 µM	> 1100%	
CCN1CNS(=O)(=O)c2cc(Cl)cnc21	20 µM	44 µM	1090%	Activity (Rattus norvegicus [5]): Active; Activity (Rattus norvegicus [6]): inactive; Activity (Rattus norvegicus [7]): Active; Activity (Rattus norvegicus [8]): inactive; Activity (Rattus norvegicus [9]): Non-toxic; Activity (Rattus norvegicus [10]): Active; Activity (Rattus norvegicus [11]): Active; Activity (Rattus norvegicus [12]): Active; Activity (Rattus norvegicus [13]): Dose-dependent effect
CN1CNS(=O)(=O)c2ncccc21	21 µM	51 µM		
CN1CNS(=O)(=O)c2cccnc21	200 µM	500 µM		

From ChEMBL document CHEMBL1140200, “Synthesis and pharmacological evaluation of a second generation of pyridothiadiazine 1,1-dioxides acting as AMPA potentiators” (Bioorg Med Chem, 2008)
